Source: ChEMBL document CHEMBL1134778, “Amino acid phosphoramidate monoesters of 3'-azido-3'-deoxythymidine: relationship between antiviral potency and intracellular metabolism” (J Med Chem, 2001)

How the values were obtained:
Homo sapiens [1] = organism: Homo sapiens; assay: Effective concentration required to inhibit the replication of HIV-1 by 50% in PMBCs from donor 2; type: functional, organism-based
[2] = tested on: Human immunodeficiency virus 1; assay: Concentration required to inhibit the production of proviral DNA in unactivated PBMCs
Homo sapiens [3] = organism: Homo sapiens; assay: Concentration required to kill 50% of PBMCs; type: functional, organism-based
How it was run: (§1)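 Uninfected PHA-stimulated PBMCs or CEM cells plated at 2.5 × 10^5 cells/well with diluted drug. Incubated 6 days at 37 °C, 10% CO2. XTT/PMS added and incubated 4 h at 37 °C. Absorbance read at 450 nm, 630 nm reference.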

[4] = tested on: Human immunodeficiency virus 1; assay: Concentration required to inhibit HIV-1 replication by 50% in activated PBMCs
CCRF-CEM [5] = assay: Concentration required to kill 50% of CEM cells; type: functional, cell-based; details: Homo sapiens; how it was run: as §1
Homo sapiens [6] = organism: Homo sapiens; assay: Effective concentration required to inhibit the replication of HIV-1 by 50% in PMBCs in the presence of thymidine; type: functional, organism-based
Homo sapiens [7] = organism: Homo sapiens; assay: Effective concentration required to inhibit the replication of HIV-1 by 50% in PMBCs from donor 1; type: functional, organism-based
Homo sapiens [8] = organism: Homo sapiens; assay: Effective concentration required to inhibit the replication of HIV-1 by 50% in PMBCs in the absence of thymidine; type: functional, organism-based
Homo sapiens [9] = organism: Homo sapiens; assay: (§2) Intracellular of AZT-TP concentrations in LAI/HIV-1 infected PMBCs was determined at a conc of 10 uM); type: functional, organism-based
How it was run: (§3)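 PHA-stimulated, LAI/HIV-1-infected PBMCs (donor 2) at 10^6 cells/mL, triplicate, given 10 µM compound ± 50 µM thymidine for 18 h at 37 °C. Cells washed, extracted in 60% methanol overnight at −20 °C, dried and reconstituted. AZT-TP quantified by inhibition of recombinant HIV-1 RT (poly(rA)-oligo(dT), 3H-TTP, 2 h at 37 °C) relative to AZT-TP standards; pmol/10^6 cells.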

Homo sapiens [10] = organism: Homo sapiens; assay: Effective concentration required to inhibit the replication of HIV-1 with no pretreatment of activated PBMCs; type: functional, organism-based
How it was run: (§4)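 Uninfected PHA-stimulated PBMCs (2.5 × 10^5 cells/mL) given compound in ddH2O in triplicate for 2 h at 37 °C, then LAI/HIV-1 (5000 DPM/10^6 cells) added. In parallel cultures, cells were infected 3 h first and then treated. After 6 days at 37 °C, supernatant RT activity measured.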

U1 = assay: Antiviral activity was determined in chronically infected U1 cell line with HIV-1; type: functional, cell-based; details: Homo sapiens
How it was run: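 HIV-1 chronically infected U1 cells (1.5 × 10^5 cells/well) in RPMI 1640 with 10% FBS and 10 ng/mL TNF-α. Compound in ddH2O added to duplicate cultures. Incubated 48 h at 37 °C, 5% CO2. Supernatant p24gag measured by ELISA; XTT assay run on the remaining culture.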

Homo sapiens [11] = organism: Homo sapiens; assay: as §2; type: functional, organism-based; how it was run: as §3; remark: listed apart in the source
Homo sapiens [12] = organism: Homo sapiens; assay: Concentration required to kill 50% of PBMCs cells; type: functional, cell-based; details: PBMC; how it was run: as §1
Homo sapiens [13] = organism: Homo sapiens; assay: Effective concentration required to inhibit the replication of HIV-1 with 2 hr pretreatment of activated PBMCs; type: functional, organism-based; how it was run: as §4
Homo sapiens [14] = organism: Homo sapiens; assay: Effective concentration to inhibit HIV-1 replication by 50% in PMBCs cells from donor 1; type: functional, cell-based
Homo sapiens [15] = organism: Homo sapiens; assay: Effective concentration to inhibit HIV-1 replication by 50% in PMBCs cells from donor 2; type: functional, cell-based
How it was run: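 Ficoll-isolated human PBMCs, PHA-stimulated, grown in RPMI 1640 with 10% heat-inactivated FBS, penicillin/streptomycin and IL-2 (10 U/mL) at 37 °C. Cells were infected with LAI/HIV-1, and compounds in ddH2O were added to duplicate or triplicate cultures. After 6 days, supernatant viral RT activity was measured.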

[16] = Inhibition of AZT-MP production by cell free extracts of CEM cells; type: functional, Homo sapiens, CCRF-CEM; design: unit not given here
How it was run: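 CEM cells (1.5 × 10^8) sonicated in 1 mL 20 mM Tris-HCl, 500 mM NaCl, pH 7.5. Lysate incubated with phosphoramidate and carbamate, each added from 10 mM stock, for 45 min at 37 °C, then stopped with methanol. AZT-MP quantified by RP-HPLC-RIA against a no-carbamate control. Mean of two experiments.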

CCRF-CEM [17] = assay: Effective concentration to inhibit HIV-1 replication by 50% in CEM cells; type: functional, cell-based; details: Homo sapiens
How it was run: (§5)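 PHA-stimulated CEM cells infected 3 h at 37 °C with LAI/HIV-1 (10 000 DPM RT activity/10^6 cells), then washed. Resuspended at 2.5 × 10^5 cells/mL in medium with 10 U/mL IL-2. Drugs in ddH2O added to duplicate or triplicate cultures. Held 6 days at 37 °C; supernatant p24 measured by ELISA.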

Homo sapiens [18] = organism: Homo sapiens; assay: Effective concentration of required to inhibit the replication of HIV-1 BY 50% in PMBCs from donor 2; type: functional, organism-based
CCRF-CEM [19] = assay: Effective concentration of required to inhibit the replication of HIV-1 BY 50% in CEM cells; type: functional, cell-based; details: Homo sapiens; how it was run: as §5
Homo sapiens [20] = organism: Homo sapiens; assay: Effective concentration of required to inhibit the replication of HIV-1 BY 50% in PMBCs from donor 1; type: functional, organism-based

SMILES	IC100 [2] [µM]	IC50 (Homo sapiens [3]) [nM]	EC50 [4] [nM]	IC50 (CCRF-CEM [5]) [nM]	EC50 (Homo sapiens [6]) [nM]	EC50 (Homo sapiens [8]) [nM]	EC50 (Homo sapiens [18]) [nM]	EC50 (Homo sapiens [20]) [nM]	also measured
COC(=O)[C@@H](NP(=O)(O)OC[C@H]1O[C@@H](n2cc(C)c(=O)[nH]c2=O)C[C@@H]1N=[N+]=[N-])C(C)C	0.1	> 100000	350	> 100000	30000	350			EC50 (Homo sapiens [1]): 900 nM; EC50 (Homo sapiens [7]): 1300 nM
COC(=O)[C@H](Cc1c[nH]c2ccccc12)NP(=O)(O)OC[C@H]1O[C@@H](n2cc(C)c(=O)[nH]c2=O)C[C@@H]1N=[N+]=[N-]	0.1		350	> 100000	30000	350			Concentration (pM (10e6*cells)-1) (Homo sapiens [9]): 0.01; EC50 (Homo sapiens [10]): 350 nM; EC50 (U1): 40000 nM; Concentration (pM (10e6*cells)-1) (Homo sapiens [11]): 0.22; IC50 (Homo sapiens [12]): > 100000 nM; EC50 (Homo sapiens [13]): < 10 nM; EC50 (Homo sapiens [14]): 2000 nM; EC50 (Homo sapiens [15]): 350 nM; Activity [16]: 6.39; EC50 (CCRF-CEM [17]): 4 nM
Cc1cn([C@H]2C[C@H](N=[N+]=[N-])[C@@H](CO)O2)c(=O)[nH]c1=O [ZIDOVUDINE]	0.01	> 100000	10		300	7	7	6	Concentration (pM (10e6*cells)-1) (Homo sapiens [9]): 0.69; EC50 (Homo sapiens [10]): 10 nM; EC50 (U1): 25000 nM; Concentration (pM (10e6*cells)-1) (Homo sapiens [11]): 1.37; EC50 (Homo sapiens [13]): 15 nM; EC50 (CCRF-CEM [19]): < 1 nM
CNC(=O)[C@@H](Cc1c[nH]c2ccccc12)NP(=O)(O)OC[C@H]1O[C@@H](n2cc(C)c(=O)[nH]c2=O)C[C@@H]1N=[N+]=[N-]		> 100000		> 100000			180	400	
CNC(=O)[C@H](Cc1ccccc1)NP(=O)(O)OC[C@H]1O[C@@H](n2cc(C)c(=O)[nH]c2=O)C[C@@H]1N=[N+]=[N-]		> 100000		> 100000			250	180	
COC(=O)[C@@H](Cc1c[nH]c2ccccc12)NP(=O)(O)OC[C@H]1O[C@@H](n2cc(C)c(=O)[nH]c2=O)C[C@@H]1N=[N+]=[N-]		> 100000		> 100000			1000	1000	
COC(=O)[C@H](Cc1ccccc1)NC(=O)OC[C@H]1O[C@@H](n2cc(C)c(=O)[nH]c2=O)C[C@@H]1N=[N+]=[N-].COC(=O)[C@H](Cc1ccccc1)NP(=O)(O)OC[C@H]1O[C@@H](n2cc(C)c(=O)[nH]c2=O)C[C@@H]1N=[N+]=[N-]									Activity [16]: 0.03
CNC(=O)[C@H](Cc1c[nH]c2ccccc12)NP(=O)(O)OC[C@H]1O[C@@H](n2cc(C)c(=O)[nH]c2=O)C[C@@H]1N=[N+]=[N-]		> 100000		> 100000			1800	700	
